In PMC11339821 (ACS Omega, 2024):
“And” between values parts separate entries of the source, which are not always exact repeats. Equal entries are not always repeated.

Assays:
Format in all cases: in vivo, Swiss albino mice
[1] = tested on: spatial memory of scopolamine-treated AD mice; test: Morris water-maze test in scopolamine-treated mice; settings: for spatial memory (probe test, fifth day): after platform removal, vs scopolamine group; for number of entries in the arm: intranasal 0.5 mg/kg bw; for time to find the hidden acrylic platform: intranasal 0.5 mg/kg bw (EGCG-AA-TRANS 0.25 mg/kg bw each)
Outline: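 Mice (30 ± 5 g; n = 5/group) were dosed intranasally for 6 days with free or transferosome-loaded test compound at 0.5 mg/kg bw, or 0.25 mg/kg bw of each in the combination. On day 7, scopolamine 0.5 mg/kg bw was given 30 min before trials. Pool 160 cm wide, water 26 cm deep, 22 ± 1 °C; run over 5 days. Quadrant time, arm entries and platform latency recorded; one-way ANOVA with Newman–Keuls.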

NO levels = test: NO; settings: hippocampus tissue homogenate
Outline: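 Hippocampus came from mice dosed intranasally for 6 days and challenged with scopolamine (n = 5). Tissue was homogenised in KCl buffer pH 8.0 with protease and phosphatase inhibitors, then spun at 10,000 g for 25 min at 4 °C. The 10% homogenate was mixed with ammonium chloride and Griess reagent, held 37 °C for 90 min, read at 540 nm. Sodium nitrite standards […]; nitrite in μM/mL; one-way ANOVA with Newman–Keuls.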

[2] = Organ distribution and brain pharmacokinetic study; settings: brain
[3] = Swiss albino, mouse, inhaled or intranasal, 0.5 mg/kg

Row | Cmax ([2]; mice) | MRT0–24 ([2]; mice) | Tmax ([2]; mice) | AUC(0-t) [2, 3] | Cmax [2, 3] | MRT last [2, 3] | Tmax [2, 3] | Compound | spatial memory (probe test, fifth day) [1] | number of entries in the arm [1] | time to find the hidden acrylic platform [1] | NO levels (NO levels)
1 | – | – | – | – | – | – | – | CN1[C@@H]2C[C@@H](OC(=O)[C@H](CO)c3ccccc3)C[C@H]1[C@@H]1O[C@@H]12 [scopolamine, Scopolamine] | significantly reduced their spatial memory | about 12 times | 84 s | significantly higher
2 | 0.78607 ± 0.000784 ng/mL | 1.4 ± 0.985 h and 1.412 ± 0.985 h | 1.101 ± 2.871 h | – | – | – | – | Epigallocatechin-3-gallate [EGCG] | improved spatial memory | 14 times | 42 s | significant decrease in NO levels
3 | – | – | – | 1061 ± 0.654 ng·h/mL | 855.03 ± 0.654 ng/mL | 1.98 ± 0.121 h | 2.12 ± 0.871 h | O=C1O[C@H]([C@@H](O)CO)C(O)=C1O [AA, ascorbic acid] | improved spatial memory | 15 times | 38 s | significant decrease in NO levels
